sdo1 growth: compounds rescuing growth of sdo1-depleted yeast, bone marrow failure model. S. cerevisiae sdo1-depleted JHY4D growth rescue, OD600 30 h; stronger effect = higher value; pdr5 snq2 efflux-pump mutant strain. z-score at 10 µM. hit rate 0.21% among 140,000;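 active means z-score above 3 at both the 24 hr and the 30 hr optical density reads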
bCat KO growth: beta-catenin-lacking colon tumor cell growth suppression; HCT116 beta-catenin knockout viability, CellTiter-Glo, 60 h; stronger effect = lower value; viability, % at 10 µM; hit rate 1.5% among 140,000;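 active means viability at or under a set limit, the compound median less 4 SD, cut at about 6% in these data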
Autophagy mod: modulators of autophagy | MEF GFP-LC3 puncta imaging; test concentration mostly 10 µM | calls only at 10 µM (by protocol) | hit rate 0.98% among 190,000 | AID 463193;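 active means percentage of spot-positive cells more than 3 SD above its plate mean, without a fluorescence outlier flag or 80% toxicity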
Dynein cargo inh: blocks dynein driven cargo transport along microtubules; 3617.4 mouse cells, GR-EGFP nuclear translocation imaging; test concentration mostly 20 µM; stimulated with dexamethasone, 1 µM; stronger effect = lower value; z-score, hits read low; hit rate 0.47% among 220,000; AID 1381;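 active means plate z-score of nuclear minus cytoplasmic receptor signal below a set negative limit, without overly bright fluorescence or cell loss, cut at about -3.5 in these data, passing the limit was not always enough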;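 further: z-score of nuclear minus cytoplasmic ring GR-EGFP intensity difference per well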
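Buffer or medium: tet-free, stripped-serum medium; reagent: dexamethasone at 1.0 µM final, 30 min; incubation: 48 h induction, 1 h compound, 30 min dex at 37 °C; measured by: formaldehyde fixation, Hoechst nuclear stain, 10x automated fluorescence imaging; read-out: nuclear-to-cytoplasmic GR-EGFP distribution per well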
PTEN del growth: suppresses growth of cells with PTEN deletion. HCT116 PTEN-null viability, CellTiter-Glo, 60 h; stronger effect = lower value. viability, % at 10 µM. hit rate 1.2% among 140,000;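 active means viability at or below a set limit, 4 SD under the median of all tested compounds, cut at about 3.7% in these data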;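 further: PTEN knockout HCT116 line with beta catenin targeted HCT116 as companion control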
Each line names hits and unclear results; the compound was inactive in the other large screens. The list is not random: actives were taken first. Their share in the collection is about 2.2%.

NNc1nc(-c2ccccc2)cs1	none (no result: sdo1 growth, bCat KO growth, PTEN del growth)
Cn1c(=O)c2nc(NCc3ccccc3)cnc2n(C)c1=O	none
O=C(CN1CCN(Cc2ccccc2)CC1)Nc1ccc(N2CCOCC2)cc1	none (no result: sdo1 growth, bCat KO growth, PTEN del growth)
CC1CC(C)(C)N(C(=O)CN2C(=O)c3ccccc3C2=O)c2ccccc21 (centres undefined)	Autophagy mod active
CCN1C(=O)/C(=C/C=C2/SCCN2C)SC1=S	none (no result: PTEN del growth)
Cc1cccc2cc(C#N)c(SCCN3CCCCC3)nc12	Autophagy mod active (no result: sdo1 growth, bCat KO growth, PTEN del growth)
CCN(c1ccccc1)S(=O)(=O)c1cc(C(=O)Nc2ccc(F)c(F)c2)ccc1F	bCat KO growth 4.5, PTEN del growth 3.4
Cc1ccnc(N2CCC(C(=O)Nc3ccc4c(c3)OCCO4)CC2)n1	none (no result: sdo1 growth, bCat KO growth, PTEN del growth)
CCN(CC)S(=O)(=O)c1cc(C(=O)Nc2ccccc2[N+](=O)[O-])ccc1Cl	PTEN del growth 2.5
COc1nccnc1NS(=O)(=O)c1ccc(N/C=C2\CCCCC2=O)cc1	none (no result: sdo1 growth, bCat KO growth, PTEN del growth)
O=[N+]([O-])c1c(C(Cl)Cl)nn(-c2ccc(Cl)cc2)c1N1CCCCC1	none
Cc1nnc(Sc2cc(NCCCO)c([N+](=O)[O-])c3nonc23)s1	none (no result: sdo1 growth, bCat KO growth, PTEN del growth)
Cc1ccc(NC(=O)COc2ccccc2CNC(C)(C)CC(C)(C)C)cc1	bCat KO growth 1.4, PTEN del growth 1.8
O=[N+]([O-])c1ccc(Sc2nnnn2-c2ccccc2)c(Cl)c1	none
CCOC(=O)C(c1ccccc1)C(Nc1ccc(F)cc1)c1ccccn1 (centres undefined)	none (no result: sdo1 growth, bCat KO growth, Autophagy mod, PTEN del growth)
CC(NC(=O)/C(C#N)=C/c1ccc(Cl)c([N+](=O)[O-])c1)c1ccccc1 (centres undefined)	bCat KO growth 1.6, PTEN del growth 1.2
COc1ccc(-n2cc3c(-c4cccc(Br)c4)nnc(C)c3n2)cc1	Autophagy mod active
COCC(=O)Nc1sc2c(c1C(=O)OC)CCCC2	none
NCCNc1ccc([N+](=O)[O-])c(Sc2nc3ccccc3[nH]2)c1	none
COc1cc(CNCc2ccccn2)ccc1OCc1ccc(Cl)cc1	none
Cc1cccc(N2C(=O)C(Oc3ccc(Cl)cc3Cl)C2C=O)c1C (centres undefined)	bCat KO growth 5.2
c1ccc(-c2cc(-c3nnc4n3N=C(c3ccc5ccccc5c3)CS4)[nH]n2)cc1	PTEN del growth 1.9
CCOC(=O)C1CCN(C(=O)c2cc(C(C)(C)C)nn2Cc2ccccc2)CC1	none (no result: sdo1 growth, bCat KO growth, Autophagy mod, PTEN del growth)
CCC(C)C(NC(=O)c1ccccc1NC(=O)c1ccc(C)cc1)C(=O)O (centres undefined)	none (no result: sdo1 growth, bCat KO growth, PTEN del growth)
COCCn1c(=NC(=O)CSCC(=O)Nc2cc(C)on2)sc2cc(C(=O)OC)ccc21	PTEN del growth 0.5
O=C(N/N=C/c1ccc(-c2cccc(C(F)(F)F)c2)o1)c1ccccc1O	PTEN del growth 3.1
Cc1nc2cc(N3CCN(C)CC3)c(NC(=O)Cc3ccccc3)cc2c(=O)n1Cc1ccccc1	none
CCCCCCc1cc2cc(C(=O)Nc3ccccc3)c(=O)oc2cc1O	bCat KO growth 1.5, PTEN del growth 1.7
O=C(COC(=O)Cc1ccccc1[N+](=O)[O-])NC1CCCC1	Autophagy mod active (no result: sdo1 growth, bCat KO growth, PTEN del growth)
CCN1CCN(c2ncnc3c2c(-c2ccccc2)cn3-c2ccc(F)cc2)CC1	Autophagy mod active (no result: sdo1 growth, bCat KO growth, PTEN del growth)
Cc1nonc1NC(=O)CSc1nc2c(C)cccc2cc1C#N	Autophagy mod active (no result: sdo1 growth, bCat KO growth, PTEN del growth)
CCCCCCC(=O)Cc1cc(OC)c(OC)cc1C=C(C(=O)OCC)C(=O)OCC	Dynein cargo inh -4.3
CCN(CC)CCOc1ccc2c(c1)C(=NO)c1cc(OCCN(CC)CC)ccc1-2	bCat KO growth 1.9, Autophagy mod active, PTEN del growth 2.0
CC1CN(CC(=O)Nc2ccccc2Sc2ccccc2)CC(C)O1 (centres undefined)	none
CC1CCCC(NC(=O)CSc2ccc(F)cc2)C1C (centres undefined)	none (no result: sdo1 growth, bCat KO growth, PTEN del growth)
CC(C)CC(=O)Nc1cccc(-c2nc3ccccc3[nH]2)c1	none (no result: sdo1 growth, bCat KO growth, Autophagy mod, PTEN del growth)
CC(=O)Oc1ccc2ccccc2c1C(NC(=O)Cc1ccccc1)c1ccccc1Cl (centres undefined)	bCat KO growth 3.9, PTEN del growth 1.4
O=C1C2C3C=CC(C3=C3CCCCC3)C2C(=O)N1Cc1ccccc1 (centres undefined)	none
O=C(Nc1ccc(F)cc1)C(Sc1nc2ccccc2[nH]1)c1ccccc1 (centres undefined)	bCat KO growth 2.7, PTEN del growth 2.6
Cc1ccc(/C=C2/NC(=O)N(Cc3ccccc3F)C2=O)s1	Autophagy mod active (no result: sdo1 growth, bCat KO growth, PTEN del growth)
CCOc1ccc(C(C(=O)NC2CCCCC2)N(C(=O)Cc2cccs2)c2ccc(-n3cnnn3)c(OC)c2)cc1 (centres undefined)	PTEN del growth 3.3
CCCOC(=O)c1cccc(Nc2nc(-c3cccnc3)nc3ccccc23)c1	PTEN del growth 3.6
COc1ccc(CNC(=O)CS(=O)Cc2nc(-c3ccc(C)cc3)oc2C)cc1 (centres undefined)	none
COc1ccc(-c2cc(C(=O)O)c3c(C)nn(-c4ccccn4)c3n2)cc1	none
Cc1cc(-c2nnc3n2N=C(c2ccc(-c4ccccc4)cc2)CS3)n[nH]1	PTEN del growth 3.1
CC(=O)Nc1nc(C)c(-c2csc(Nc3cccc([N+](=O)[O-])c3)n2)s1	bCat KO growth 1.8, PTEN del growth 1.7
Cc1cccc(COCCN2CCN(S(=O)(=O)c3ccccc3)CCC2=O)c1	none (no result: sdo1 growth, bCat KO growth, Autophagy mod, PTEN del growth)
CCN1/C(=C/c2ccc3cc(C)ccc3[n+]2CC)Sc2ccccc21	bCat KO growth 1.2, Dynein cargo inh -5.1, PTEN del growth 1.3 (no result: Autophagy mod)
CCOC(=O)C(C(=O)OCC)C(Nc1ccc(Br)cc1)c1ccccc1 (centres undefined)	bCat KO growth 1.5, PTEN del growth 1.5
CCN(CC)c1ccc(/C=C(/C#N)c2nc3ccccc3[nH]2)c(OC(C)C)c1	Autophagy mod active
CC(=O)OCCCN1c2ccccc2Nc2nnc(-c3ccccc3)cc21	none
COc1ccc(Oc2c(Cl)cnn(-c3ccc(C)cc3)c2=O)cc1	bCat KO growth 5.5
O=C(CSc1nnc(SCc2cccc3ccccc23)s1)N=Nc1c(O)[nH]c2ccccc12	bCat KO growth 4.3, PTEN del growth 1.0
CC1=C(CC(=O)c2ccc(Cl)cc2)C(=O)c2ccccc2C1=O	bCat KO growth 3.7, PTEN del growth 1.9
COc1c(Cl)cnn(-c2ccc(C)cc2)c1=O	bCat KO growth 1.2, PTEN del growth 1.1
CCNc1nc(N)nc(-c2cc(Cl)ccc2O)n1	bCat KO growth 5.2
O=C(c1ccccc1)c1c2c(cc3sc4ccccc4[n+]13)-c1cccc3cccc-2c13	bCat KO growth 2.1, Autophagy mod active, PTEN del growth 2.3
CCN(CC)S(=O)(=O)c1ccc2c(c1)C(=NO)c1cc(S(=O)(=O)N(CC)CC)ccc1-2	bCat KO growth 1.3, PTEN del growth 2.8

Screening data deposited in PubChem by several laboratories.
